Measured values published in ChEMBL document CHEMBL1147045, “Targeting thioredoxin reductase is a basis for cancer therapy by arsenic trioxide” (2007).
Active and inactive are the calls of the source. The calls are words filed in the database; no cut-off is given here.

Experiments:
[1] = test system: MCF7; experiment: Reduction of glutathione synthesis in human MCF7 cells at 25 uM after 25 hrs; format: functional; parameters: scale not given: the % may be the effect or the level left
[2] = test system: Escherichia coli; experiment: Inhibition of Escherichia coli thioredoxin upto 5 uM by insulin reduction method
Outline: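 25 nM E. coli TrxR plus 2 μM E. coli Trx were preincubated with ATO for 30 min in 50 mM Tris·HCl/1 mM EDTA pH 7.5 with 200 μM NADPH. Then 200 μM NADPH/160 μM insulin was added and A340 followed. Activity was taken as ΔA340/min over the initial 5 min.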

[3] = test system: MCF7; experiment: Reduction of human MCF7 cell growth at 5.0 uM after 48 hrs by XTT assay; format: functional, cell-based
Outline: (§1)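 MCF-7 cells in RPMI 1640/10% FCS were seeded at 6 × 10^3 cells per well, grown overnight, then exposed to ATO for 24 or 48 h. Medium was replaced with XTT labeling mixture for 3 h and A492 of the formazan read as the measure of proliferation/viability.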

[4] = target: T1, Thioredoxin reductase 1, cytoplasmic (Rattus norvegicus) (UniProt O89049); experiment: Inhibition of NADPH-reduced rat recombinant TrxR1 at >0.5 uM attenuated in presence of 1 mM Glutathione after 30 minis
T1 sequence (whole entry): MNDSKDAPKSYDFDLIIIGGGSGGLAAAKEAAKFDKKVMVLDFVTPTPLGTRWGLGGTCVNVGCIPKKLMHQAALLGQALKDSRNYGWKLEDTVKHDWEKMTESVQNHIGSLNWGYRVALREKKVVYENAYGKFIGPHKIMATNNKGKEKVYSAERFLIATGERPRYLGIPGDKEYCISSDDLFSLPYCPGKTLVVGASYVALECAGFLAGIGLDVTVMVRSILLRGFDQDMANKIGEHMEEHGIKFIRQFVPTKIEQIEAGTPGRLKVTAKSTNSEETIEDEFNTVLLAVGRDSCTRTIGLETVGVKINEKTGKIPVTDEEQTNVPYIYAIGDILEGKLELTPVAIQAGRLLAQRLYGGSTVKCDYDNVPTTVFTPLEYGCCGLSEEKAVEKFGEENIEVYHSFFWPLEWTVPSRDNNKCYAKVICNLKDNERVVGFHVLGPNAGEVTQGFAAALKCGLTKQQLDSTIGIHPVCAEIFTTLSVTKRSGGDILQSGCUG
Outline: (§2)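 NADPH-reduced rat TrxR (10 nM) with 2 μM human Trx, with or without 1 mM GSH, was incubated with ATO for 30 min in Tris/EDTA pH 7.5 containing 200 μM NADPH. Trx-system activity was read after adding 200 μM NADPH/160 μM insulin, as ΔA340/min over the initial 5 min.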

[5] = target: T1, Thioredoxin reductase 1, cytoplasmic (Rattus norvegicus); experiment: Inhibition of NADPH-reduced rat recombinant TrxR1 at 0.1 uM attenuated in presence of 1 mM Glutathione after 30 minis; outline: as §2
[6] = test system: MCF7; experiment: Reduction of human MCF7 cell growth at 2.5 uM after 48 hrs by XTT assay; format: functional, cell-based; outline: as §1
[7] = target: T1, Thioredoxin reductase 1, cytoplasmic (Rattus norvegicus); experiment: Inhibition of NADPH-reduced rat recombinant TrxR1 assessed as […] by DTNB reduction assay
Outline: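 Recombinant rat TrxR1 (50 nM), NADPH-reduced, was preincubated with ATO (0.05–5 μM) for 30 min in 50 mM Tris·HCl/1 mM EDTA pH 7.5 with 200 μM NADPH. Activity was then measured with 5 mM DTNB by following A412; the rate was the slope over the initial 2 min. Duplicate experiments; IC50 after 30-min incubation.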

[8] = target: T1, Thioredoxin reductase 1, cytoplasmic (Rattus norvegicus); experiment: Inhibition of NADPH-reduced rat recombinant TrxR1 at 0.25 uM attenuated in presence of 1 mM Glutathione after 30 minis; outline: as §2
[9] = test system: MCF7; experiment: Inhibition of human MCF7 cell growth after 24 hrs by XTT assay; format: functional, cell-based; outline: as §1

Row | Compound | Activity [1] [%] | Activity [2] | Activity [3] | Activity [4] | Activity [5] | Activity [6] | Activity [7] | Activity [8] | Activity [9]
1 | CCCCS(=N)(=O)CCC(N)C(=O)O (centres undefined) [BUTHIONINE SULFOXIMINE] | 80 |  |  |  |  |  |  |  | 
2 | O=[As][As+](=O)[O-] (centres undefined) |  | inactive | Active | inactive | Active | Active | inactive | Active | inactive
